Measured values of several laboratories.
Compare with care: the assays were run in different laboratories. Converted amounts (≈) assume the structure as drawn.
Organism: Mycobacterium tuberculosis
Effect on: microbial growth

With `COc1ccc(-c2cc(C(F)(F)F)c3c(N)c(C(=O)N4CCCC4(C)C)sc3n2)cc1` the IC50 was over 100 µM (H37RV).
For `N#Cc1cc2c(=O)n(Cc3cccnc3)c(=S)[nH]c2cn1`, the MIC90 was 85.8 µM (H37RV).
The IC50 of `COc1ccc(-c2cc(C(F)(F)F)c3c(N)c(C(=O)N4CCC4)sc3n2)cc1` is reported as over 100 µM (H37RV).
`Cc1ccc(-c2cc(NCCc3ccc(OC(F)(F)F)cc3)n3cnnc3n2)o1` has an MIC of 0.46 µM (H37RV).
`CC(c1cccnc1)n1c(=S)[nH]c2cc(CO)c(Cl)cc2c1=O` (stereo not drawn) gave an MIC90 of over 100 µM (H37RV).
`CCCCCCC#Cc1cncc(-c2nnc(SCc3ccc(Cl)cc3)n2CCCN)c1` has an IC50 of 29 µM (resazurin; ERDMAN).
With `CN(C)Cc1cc2[nH]c(=S)n(Cc3cccnc3)c(=O)c2cc1Cl` the MIC90 was over 100 µM (H37RV).
For `CC(=O)c1cc(-c2ccoc2)ccc1OCCc1cccc(F)c1`, the IC50 was 0.26 µM.
`Clc1ccc(CCNc2cc(-c3ccco3)nc3nncn23)cc1` has an MIC of 4.8 µM (H37RV).
`CCCCCCC#Cc1cncc(-c2nnc(SCCCn3ccc(=O)[nH]c3=O)n2C)c1` has an IC50 of 25 µM (resazurin; ERDMAN).
`Cc1ccc(-c2cc(NCCc3ccc(F)cc3)n3cnnc3n2)o1` gave an MIC of 19 µM (H37RV).
`CN(C)C(=O)OCc1cc2[nH]c(=S)n(Cc3cncnc3)c(=O)c2cc1Cl` has an MIC90 of over 100 µM (H37RV).
For `CNC(=O)c1cc(C(F)F)ccc1OCCc1cccc(F)c1`, the IC50 was 0.73 µM.
`O=C(c1cc2ccc(-c3ccccc3)nc2s1)N1CCCC1` gave an IC90 of over 100000 nM (H37RV; 5 days).
With `CCCCCCC#Cc1cncc(-c2nnc(SCc3cc(C(F)(F)F)cc(C(F)(F)F)c3)n2CCCN)c1` the IC50 was 3.1 µM (resazurin; ERDMAN).
`CCc1cc(=O)c2c(OCC3CO3)c3ccoc3c(OC)c2o1` (stereo not drawn) has an MIC of 128 µg/mL (resazurin; H37RV; 21 days).
For `NNC(=O)c1ccncc1`, the MIC90 was 0.34 µM (H37RA).
`CCc1cc(=O)c2c(OCC(O)CN3CCCCC3)c3ccoc3c(OC)c2o1` (stereo not drawn) has an MIC of 32 µg/mL (resazurin; 21 days).
The MIC90 of `O=c1c2cc(Cl)c(CO)cc2[nH]c(=S)n1Cc1cncc(-c2nnn[nH]2)c1` is reported as 59.2 µM (H37RV).
`CCc1cc(=O)c2c(OCC(O)CNC(C)C)c3ccoc3c(OC)c2o1` (stereo not drawn) has an MIC of 16 µg/mL (resazurin; 21 days).
With `CCCCCCC#Cc1cncc(-c2nnc(SCc3cc([N+](=O)[O-])cc([N+](=O)[O-])c3)n2CCOC2OC(CN)C(O)C2O)c1` (stereo not drawn) the IC50 was 18 µM (resazurin; ERDMAN).
`COc1ccc(CCNc2cc(-c3ccccn3)nc3nncn23)cc1` gave an MIC of 0.39 µM (H37RV).
`NNC(=O)c1ccncc1` gave an MIC90 of 0.81 µg/mL (H37RV).
`c1ccc(-c2cc(NCCC34CC5CC(CC(C5)C3)C4)n3ncnc3n2)nc1` gave an MIC of 12 µM (H37RV).
`NNC(=O)c1ccncc1` gave an MIC of 0.5 µg/mL (resazurin; 21 days).
`COc1ccc(-c2cc(C(F)(F)F)c3c(N)c(C(=O)N4CCCC4)sc3n2)cc1` gave an IC50 of over 50 µM (H37RV).
The IC50 of `CCCCCCC#Cc1cncc(-c2nnc(SCc3ccc(Cl)cc3)n2CCO)c1` is reported as 49 µM (resazurin; ERDMAN).
The MIC of `Cc1ccc(CCNc2cc(-c3nccs3)nc3nncn23)cc1` is reported as 32 µM (H37RV).
The MIC90 of `COC(=O)OCc1cc2[nH]c(=S)n(Cc3cccnc3)c(=O)c2cc1Cl` is reported as 3.42 µM (H37RV).
`CCCCCCC#Cc1cncc(-c2nnc(SCc3cc([N+](=O)[O-])cc([N+](=O)[O-])c3)n2CCCN)c1` has an IC50 of 3.2 µM (resazurin; ERDMAN).
`Nc1c(C(=O)Nc2ccccc2C(F)(F)F)sc2nc(-c3ccccc3)cc(C(F)(F)F)c12` gave an IC50 of over 100 µM (H37RV).
With `NCC[C@H](O)C(=O)N[C@@H]1C[C@H](N)[C@@H](O[C@H]2O[C@H](CN)[C@@H](O)[C@H](O)[C@H]2O)[C@H](O)[C@H]1O[C@H]1O[C@H](CO)[C@@H](O)[C@H](N)[C@H]1O` the MIC50 was 1.2 µg/mL (≈ 2.05 µM) (H37RV).
The IC50 of `CCN(CC)C(=O)c1sc2ncccc2c1N` is reported as over 100 µM (H37RV).
`CCCCCCC#Cc1cncc(-c2nnc(SC[C@H]3O[C@@H](n4ccc(=O)[nH]c4=O)[C@H](O)[C@@H]3O)n2CCO)c1` has an IC50 of 196 µM (resazurin; ERDMAN).
`Nc1c(C(=O)N2CCOCC2)sc2nc(-c3ccccc3)ccc12` gave an IC50 of 46 µM (H37RV).
`CO[C@H]1/C=C/O[C@@]2(C)Oc3c(C)c(O)c4c(O)c(c(/C=N/N5CCN(C)CC5)c(O)c4c3C2=O)NC(=O)/C(C)=C\C=C\[C@H](C)[C@H](O)[C@@H](C)[C@@H](O)[C@@H](C)[C@H](OC(C)=O)[C@@H]1C` gave an MIC90 of 0.12 µg/mL (H37RV).
With `Cc1ccc(-c2cc(NCCc3ccc(C(F)(F)F)cc3)n3cnnc3n2)o1` the MIC was 0.37 µM (H37RV).
`CCC(NC(=O)c1sc2nc(-c3ccc(OC)cc3)cc(C(F)(F)F)c2c1N)c1ccccc1` (stereo not drawn) gave an IC50 of 0.55 µM (H37RV).
`COC(=O)c1cc2[nH]c(=S)n(Cc3cccnc3)c(=O)c2cc1Cl` gave an MIC90 of over 100 µM (H37RV).
With `FC(F)(F)c1ccc(CCNc2cc(-c3cccs3)nc3nncn23)cc1` the IC90 was 310 nM (H37RV).
For `CC[C@@H](CO)NCCN[C@@H](CC)CO`, the MIC was 0.5 µg/mL (resazurin; 21 days).
`C[C@H](N)C(=O)OCc1cc2[nH]c(=S)n(Cc3cncnc3)c(=O)c2cc1Cl` has an MIC90 of 4.22 µM (H37RV).
